Measured values: publication PMC7473156 (European Journal of Medicinal Chemistry, 2020)
Entries after “also recorded” stand apart in the source; their conditions may differ.

Key:
HepG2 cells [1] = assay: Cell death of HepG2 cells stably transfected with CYP3A4-EGFP or empty vector; type: cell-based, human; settings: 15 μM, 24 h; for cell death of HepG2 cells: influence of cellular CYP3A4 overexpression: CYP3A4-EGFP versus vector
Outline: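 HepG2 cells were lipofected with pcDNA3-CYP3A4-EGFP or pcDNA3-EGFP and kept in G418 (0.5 mg/mL) for four weeks; plasmid presence was confirmed by PCR. Cells were seeded at 0.1 × 10^6 per well, adhered overnight, then exposed to 15 μM for 24 h. Propidium iodide (5 μg/mL in PBS) staining was read by flow cytometry without FSC/SSC gating. Specific cell death was calculated against control. Mean ± SEM, three independent experiments.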

[2] = test system: peripheral blood mononuclear cells (PBMCs); assay: PBMC cell death; type: cell-based, human; settings: 5 and 10 μM, 48 h, compared with RMS3 and RMS5
Outline: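 PBMCs were isolated from anticoagulated healthy-donor blood on a Ficoll density gradient and kept in RPMI 1640 with 20% FCS and penicillin/streptomycin. Treatment started 4 h after seeding and lasted 48 h. Cells were stained with propidium iodide (5 μg/mL in PBS) and read by flow cytometry, with debris excluded and PI-positive cells counted.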

VCR-R CEM cells [3] = assay: Mitochondrial membrane potential; type: cell-based, human; settings: 24 h
Outline: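 VCR-R CEM cells were seeded at 0.125 × 10^6 per well 4 h before 24 h exposure to 5 μM compound or DMSO. JC-1 (1 μg/mL) was applied for 1 h before harvest, with elacridar (5 μM) present […]. Cells were washed, resuspended in PBS and read by flow cytometry as the red/green fluorescence shift.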

VCR-R CEM cells [4] = assay: Western blot analysis of VCR-R CEM cell lysates; type: cell-based, human; settings: 5 μM, 24 h
Outline: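 VCR-R CEM cells were seeded at 2 × 10^6 per well 4 h before treatment with DMSO or 5 μM compound for 24 h. Lysates were made in RIPA, separated by SDS-PAGE and transferred to PVDF. Blots were probed for p-Akt (Ser473), total Akt, PARP, Bcl-xL and Mcl-1 (1:1000) and detected by chemiluminescence, with stain-free total protein as loading control.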

[5] = test system: human umbilical vein endothelial cells (HUVECs); assay: HUVEC viability; type: cell-based; settings: 10 μM, 24 h, compared with tetrandrine
Outline: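 HUVECs were cultured in ECGM with 10% FCS and antibiotics/antimycotic, for at most six passages. They were seeded at […], adhered overnight, then exposed to 1, 5 or 10 μM for 24 h. Viability was read by CellTiter-Blue, with fluorescence normalised to vehicle. Mean ± SEM, three independent experiments.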

HepaRG™ cells = assay: Toxicity to differentiated HepaRG cells without transfection; type: cell-based, human; settings: 24 h, compared with tetrandrine; for cell viability of HepaRG cells: 10 μM; for toxicity to HepaRG cells (cell viability): 20 μM
Outline: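 HepaRG cells were differentiated in Williams' E with GlutaMAX and Maintenance/Metabolism supplement, then exposed to compound for 24 h. Viability was read by CellTiter-Blue and normalised to vehicle control. Mean ± SEM, three independent experiments.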

HepG2 cells [6] = assay: Western blot analysis of HepG2 cells; type: cell-based, human; settings: 5 μM, 48 h
Outline: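 HepG2 cells were seeded at 0.5 × 10^6 per well, adhered overnight, then treated with DMSO or 5 μM compound for 24 or 48 h. Cells were lysed in RIPA, run on SDS-PAGE and transferred to PVDF. Blots were probed with p-Akt (Ser473), total Akt, PARP, Bcl-xL and Mcl-1 antibodies (1:1000) and detected by chemiluminescence, with stain-free total protein as loading control.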

VCR-R CEM cells [7] = assay: Apoptosis assay in combination with vincristine; type: cell-based, human; settings: 1 μM compound with varying doses of VCR, 48 h
P-gp = P-gp (Homo sapiens, UniProt P08183); assay: Calcein-AM retention assay in P-gp overexpressing VCR-R CEM cells; type: cell-based; settings: 0.1 and 1 μM
P-gp, sequence (P08183 whole entry): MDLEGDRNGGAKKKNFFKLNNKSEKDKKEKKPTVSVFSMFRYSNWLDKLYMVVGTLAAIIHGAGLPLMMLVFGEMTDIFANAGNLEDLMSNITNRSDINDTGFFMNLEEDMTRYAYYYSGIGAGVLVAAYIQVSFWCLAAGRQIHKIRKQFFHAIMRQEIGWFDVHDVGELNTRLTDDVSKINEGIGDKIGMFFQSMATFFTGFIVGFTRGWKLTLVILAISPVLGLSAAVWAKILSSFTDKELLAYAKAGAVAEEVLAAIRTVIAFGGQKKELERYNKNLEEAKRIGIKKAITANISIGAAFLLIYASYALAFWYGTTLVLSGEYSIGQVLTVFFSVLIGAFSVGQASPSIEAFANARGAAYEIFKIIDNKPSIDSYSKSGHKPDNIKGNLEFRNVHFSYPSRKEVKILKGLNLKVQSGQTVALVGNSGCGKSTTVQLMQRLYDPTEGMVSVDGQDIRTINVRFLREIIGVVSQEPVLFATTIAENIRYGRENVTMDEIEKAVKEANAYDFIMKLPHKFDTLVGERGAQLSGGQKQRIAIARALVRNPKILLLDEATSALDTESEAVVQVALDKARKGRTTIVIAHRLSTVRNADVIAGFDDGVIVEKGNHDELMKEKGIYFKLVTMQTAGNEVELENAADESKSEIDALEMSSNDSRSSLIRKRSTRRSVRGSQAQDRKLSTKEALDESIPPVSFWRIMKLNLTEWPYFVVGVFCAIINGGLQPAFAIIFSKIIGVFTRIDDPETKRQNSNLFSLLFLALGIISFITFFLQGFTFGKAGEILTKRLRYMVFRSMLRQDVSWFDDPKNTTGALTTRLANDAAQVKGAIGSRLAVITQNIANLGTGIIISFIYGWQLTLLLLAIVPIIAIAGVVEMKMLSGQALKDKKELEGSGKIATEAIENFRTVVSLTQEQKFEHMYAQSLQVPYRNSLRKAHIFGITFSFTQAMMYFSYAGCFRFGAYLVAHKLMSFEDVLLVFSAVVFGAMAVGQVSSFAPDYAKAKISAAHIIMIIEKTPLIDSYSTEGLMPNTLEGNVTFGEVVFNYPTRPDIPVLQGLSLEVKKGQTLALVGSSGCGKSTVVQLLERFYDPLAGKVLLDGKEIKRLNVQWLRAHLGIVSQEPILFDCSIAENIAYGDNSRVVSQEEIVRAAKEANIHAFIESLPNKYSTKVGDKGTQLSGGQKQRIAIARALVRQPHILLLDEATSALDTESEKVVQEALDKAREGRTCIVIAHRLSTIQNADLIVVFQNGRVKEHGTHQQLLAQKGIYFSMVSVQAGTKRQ
Outline: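 VCR-R CEM cells were loaded with calcein-AM (200 nM) plus test compound (0.1 or 1 μM) for 30 min at 37 °C. After a wash, they were kept without calcein-AM for a further 60 min at 37 °C, then analysed by flow cytometry. Geometric mean fluorescence intensity was normalised to the calcein-AM-only control.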

VCR-R CEM cells [8] = assay: Cell proliferation assay; type: cell-based, human; settings: 48 h, relative proliferation at 10 μM and IC50
Outline: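 VCR-R CEM cells (RPMI 1640, 10% FCS) were seeded at 0.02 × 10^6 per well and rested 4 h. Metabolic activity read at that point served as the zero value. Compound exposure was 48 h, with CellTiter-Blue added 2 h before the end and fluorescence read at 590 nm. IC50 was obtained by nonlinear regression; relative proliferation was also taken at 10 μM.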

[9] = test system: CYP3A4 overexpressing HepaRG™ cells; type: cell-based, human; settings: 10 μM, 24 h
Outline: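 HepaRG cells were differentiated in Maintenance/Metabolism medium, then lipofected with pcDNA3-CYP3A4-EGFP or pcDNA3-EGFP 16 h before treatment. Exposure was 10 μM for 24 h. Cell death was read by propidium iodide staining (5 μg/mL in PBS) and flow cytometry, with no FSC/SSC gating. Specific cell death was calculated against control. Mean ± SEM, three independent experiments.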

COc1cc2c(cc1OC)[C@@H](Cc1ccc(Oc3cc(C[C@@H]4c5cc(OC)c(OC)cc5CCN4C)ccc3O)cc1)N(C)CC2 [dauricine, reference compound]
cell death of HepG2 cells: influence of cellular CYP3A4 overexpression (HepG2 cells [1]): not significantly increased

COc1ccc2cc1Oc1ccc(cc1)C[C@H]1c3cc(c(OC)cc3CCN1C)Oc1c(OC)c(OC)cc3c1[C@H](C2)N(C)CC3 [tetrandrine, reference compound]
percentage of dead PBMCs [2]: highest percentage of dead PBMCs
mitochondrial membrane potential ΔΨm (JC-1 shift towards green fluorescence) (VCR-R CEM cells [3]): no such an effect

COc1cc2c3cc1Oc1c(OC)c(OC)cc4c1C(Cc1ccc(OC(F)(F)F)c(c1)Oc1ccc(cc1)CC3N(C)CC2)N(C)CC4 (racemic) [RMS3, (±)-12-Desmethoxy-12-trifluoromethoxytetrandrine and –isotetrandrine]
PARP cleavage (VCR-R CEM cells [4]): detected
cytotoxicity against HepG2 cells in comparison to tetrandrine (HepG2 cells [1]): generally increased cytotoxicities; also recorded: strongly increased cytotoxicites
viability of HUVECs [5]: slightly stronger effect on the viability of HUVECs than tetrandrine

COc1cc2c3cc1Oc1c(OC)c(OC)cc4c1C(Cc1ccc(Cl)c(c1)Oc1ccc(cc1)CC3N(C)CC2)N(C)CC4 (racemic) [RMS7, (±)-12-Desmethoxy-12-chlorotetrandrine and –isotetrandrine]
cytotoxicity against HepG2 cells in comparison to tetrandrine (HepG2 cells [1]): generally increased cytotoxicities
mitochondrial membrane potential ΔΨm (JC-1 shift towards green fluorescence) (VCR-R CEM cells [3]): no such an effect

COc1cc2c3cc1Oc1c(OC)c(OC)cc4c1C(Cc1ccc(OC(F)(F)F)c(c1)Oc1ccc(cc1)CC3N(C)CC2)N(C)CC4 (racemic) [RMS4, (±)-12-Desmethoxy-12-trifluoromethoxytetrandrine and –isotetrandrine]
cell viability of HepaRG cells (HepaRG™ cells): slightly
toxicity to HepaRG cells (cell viability) (HepaRG™ cells): significantly more toxic to HepaRG™ cells than tetrandrine
PARP cleavage (VCR-R CEM cells [4]): detected
cytotoxicity against HepG2 cells in comparison to tetrandrine (HepG2 cells [1]): generally increased cytotoxicities
p-Akt levels (HepG2 cells [6]): reduced

COc1cc2c3cc1Oc1c(OC)c(OC)cc4c1C(Cc1ccc(Cl)c(c1)Oc1ccc(cc1)CC3N(C)CC2)N(C)CC4 (racemic) [RMS8, (±)-12-Desmethoxy-12-chlorotetrandrine and –isotetrandrine]
cell viability of HepaRG cells (HepaRG™ cells): slightly
toxicity to HepaRG cells (cell viability) (HepaRG™ cells): significantly more toxic to HepaRG™ cells than tetrandrine
PARP cleavage (VCR-R CEM cells [4]): detected
cytotoxicity against HepG2 cells in comparison to tetrandrine (HepG2 cells [1]): generally increased cytotoxicities
sensitization of VCR-R CEM cells to vincristine (apoptosis) (VCR-R CEM cells [7]): most potent analogue as it significantly increased apoptosis at 0.01 μM VCR

COc1cc2c3cc1Oc1c(OC)c(OC)cc4c1[C@@H](Cc1ccc(O)c(c1)Oc1ccc(cc1)C[C@@H]3N(C)CC2)N(C)CC4 [berbamine, reference compound]
cell death of HepG2 cells: influence of cellular CYP3A4 overexpression (HepG2 cells [1]): not significantly increased

COc1cc2c3cc1Oc1c(OC)c(OC)cc4c1C(CCCCOc1ccc(cc1)CC3N(C)CC2)N(C)CC4 (racemic) [RMS9, (±)-Ring C propylidene analogues of tetrandrine and –isotetrandrine]
prevention of efflux of calcein-AM (P-gp inhibition) (P-gp): strongly reduces it
toxicity to HepaRG cells (cell viability) (HepaRG™ cells): significantly less toxic than tetrandrine
sensitization of VCR-R CEM cells to vincristine (apoptosis) (VCR-R CEM cells [7]): all but RMS9 and RMS10 were able to sensitize
mitochondrial membrane potential ΔΨm (JC-1 shift towards green fluorescence) (VCR-R CEM cells [3]): no such an effect
inhibition of proliferation of VCR-R CEM cells (VCR-R CEM cells [8]): nearly inactive

COc1cc2c3cc1Oc1c(OC)c(OC)cc4c1C(Cc1cccc(c1)Oc1ccc(cc1)CC3N(C)CC2)N(C)CC4 (racemic) [RMS1, (±)-12-Desmethoxytetrandrine and –isotetrandrine]
PARP cleavage (VCR-R CEM cells [4]): detected
cytotoxicity against HepG2 cells in comparison to tetrandrine (HepG2 cells [1]): generally increased cytotoxicities
mitochondrial membrane potential ΔΨm (JC-1 shift towards green fluorescence) (VCR-R CEM cells [3]): no such an effect

COc1cc2c3cc1Oc1c(OC)c(OC)cc4c1C(Cc1cc(cs1)Oc1ccc(cc1)CC3N(C)CC2)N(C)CC4 (racemic) [RMS5, (±)-Ring C thiophene analogues of tetrandrine and –isotetrandrine]
cytotoxicity against HepG2 cells in comparison to tetrandrine (HepG2 cells [1]): generally increased cytotoxicities; also recorded: strongly increased cytotoxicites
expression of Bcl-XL and Mcl-1 (HepG2 cells [6]): slightly diminished
p-Akt levels (HepG2 cells [6]): reduced

COc1cc2c3cc1Oc1c(OC)c(OC)cc4c1C(Cc1cccc(c1)Oc1ccc(cc1)CC3N(C)CC2)N(C)CC4 (racemic) [RMS2, (±)-12-Desmethoxytetrandrine and –isotetrandrine]
cell death of CYP3A4 overexpressing HepaRG cells versus empty vector [9]: strongest effect on cell viability
cell viability of HepaRG cells (HepaRG™ cells): strongly decreased cell viability
toxicity to HepaRG cells (cell viability) (HepaRG™ cells): significantly more toxic to HepaRG™ cells than tetrandrine
cytotoxicity against HepG2 cells in comparison to tetrandrine (HepG2 cells [1]): generally increased cytotoxicities

COc1cc2c3cc1Oc1c(OC)c(OC)cc4c1C(Cc1cc(cs1)Oc1ccc(cc1)CC3N(C)CC2)N(C)CC4 (racemic) [RMS6, (±)-Ring C thiophene analogues of tetrandrine and –isotetrandrine]
prevention of efflux of calcein-AM (P-gp inhibition) (P-gp): inhibition of P-gp
toxicity to HepaRG cells (cell viability) (HepaRG™ cells): significantly less toxic than tetrandrine
sensitization of VCR-R CEM cells to vincristine (apoptosis) (VCR-R CEM cells [7]): successfully sensitized VCR-R CEM cells to VCR
mitochondrial membrane potential ΔΨm (JC-1 shift towards green fluorescence) (VCR-R CEM cells [3]): no such an effect
inhibition of proliferation of VCR-R CEM cells (VCR-R CEM cells [8]): nearly inactive; also recorded: no direct effect on proliferation
